inhibition, IC50 and T1/2 data for seven molecules are collected here from ChEMBL document CHEMBL3826877, “Fatty Acid Amide Hydrolase (FAAH), Acetylcholinesterase (AChE), and Butyrylcholinesterase (BuChE): Networked Targets for the Development of Carbamates as Potential Anti-Alzheimer's Disease Agents” (J Med Chem, 2016).

pIC50: −log10 of the molar value.

T1 sequence (P22303 whole entry): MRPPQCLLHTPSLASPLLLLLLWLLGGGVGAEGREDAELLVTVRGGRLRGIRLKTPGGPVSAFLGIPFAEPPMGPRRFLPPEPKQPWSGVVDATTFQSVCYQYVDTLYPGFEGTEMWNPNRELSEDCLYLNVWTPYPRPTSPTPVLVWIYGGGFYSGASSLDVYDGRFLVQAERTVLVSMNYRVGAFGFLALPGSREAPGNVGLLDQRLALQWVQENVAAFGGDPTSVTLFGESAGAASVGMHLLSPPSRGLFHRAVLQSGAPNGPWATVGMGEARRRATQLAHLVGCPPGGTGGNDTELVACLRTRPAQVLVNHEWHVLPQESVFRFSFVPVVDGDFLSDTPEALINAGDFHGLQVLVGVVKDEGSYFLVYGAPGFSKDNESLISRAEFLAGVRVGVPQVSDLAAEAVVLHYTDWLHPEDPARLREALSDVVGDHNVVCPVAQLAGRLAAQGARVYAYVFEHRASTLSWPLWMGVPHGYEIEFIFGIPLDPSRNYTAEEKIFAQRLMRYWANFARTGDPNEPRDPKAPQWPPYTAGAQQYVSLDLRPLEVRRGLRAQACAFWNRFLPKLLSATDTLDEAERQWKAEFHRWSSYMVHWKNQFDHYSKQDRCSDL

One assay concerns the target T1, Acetylcholinesterase (Homo sapiens, UniProt P22303). Briefly: Inhibition of recombinant human AChE expressed in HEK293 cells assessed as enzyme carbamoylation using acetylthiocholine iodide as substrate preincubated with enzyme followed by substrate addition by Ellman's method. Conditions: TDE = time-dependent effect. (DTNB colorimetry detects thiols as they appear.)
`CCCCCCCNC(=O)Oc1cccc(CN(C)CCCCCOc2ccc3ccc(=O)oc3c2)c1`: the inhibition entry was “tde”.

Consider `CCCCCCCNC(=O)Oc1cccc(CN(C)CCCCCOc2ccc3c(c2)Oc2ncccc2C3)c1`, for which the inhibition entry was “tde”.

Take `CCCCCCCNC(=O)Oc1cccc(CN(C)CCCOc2ccc3c4c(c(=O)oc3c2)CCCC4)c1`: the inhibition result was “tde”.

The next assay concerns the target T1, Acetylcholinesterase. Description: Inhibition of recombinant human AChE expressed in HEK293 cells using acetylthiocholine iodide as substrate preincubated for 120 mins followed by substrate addition by Ellman's method.
Conditions: not given
In a few lines: (§1)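 Ellman assay at 37 °C in 0.1 M phosphate pH 8.0 with 340 µM DTNB, 0.02 U/mL enzyme and 550 µM thiocholine substrate. Enzyme and inhibitor preincubated before substrate: AChE 120 min (one compound 60 min), BuChE 15 or 20 min depending on N-substituent. Non-enzymatic blanks run. […] IC50 by linear regression of % inhibition vs log concentration. Mean of 2-3 independent runs in duplicate.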
A word on the pIC50: it is −log10 of the IC50, conventionally taken in molar units. Take `CCCCCCCNC(=O)Oc1cccc(Cn2cc(COc3ccc4ccc(=O)oc4c3)nn2)c1`: the pIC50 is 5.98.

Regarding `CCCCCCCNC(=O)Oc1cccc(CN(C)CCCCCOc2ccc3ccc(=O)oc3c2)c1`, the pIC50 was 7.95.

Regarding `CCCCCCCNC(=O)Oc1cccc(CN(C)CCCCCOc2ccc3c(c2)Oc2ncccc2C3)c1`, the pIC50 is 8.16.

For `CCCCCCCNC(=O)Oc1cccc(CN(C)CCCOc2ccc3c4c(c(=O)oc3c2)CCCC4)c1`, the pIC50 is 7.67.

For `CCCCCCCNC(=O)Oc1ccc(-n2cc(COc3ccc4ccc(=O)oc4c3)nn2)cc1`, the pIC50 was 3.80.

Turning to `CCCCCCCNC(=O)Oc1ccc(Cn2cc(COc3ccc4ccc(=O)oc4c3)nn2)cc1`, the pIC50 was 6.67.

For the next assay, the target named is T2, Fatty-acid amide hydrolase 1 (Rattus norvegicus, UniProt P97612).
T2 sequence (P97612 whole entry): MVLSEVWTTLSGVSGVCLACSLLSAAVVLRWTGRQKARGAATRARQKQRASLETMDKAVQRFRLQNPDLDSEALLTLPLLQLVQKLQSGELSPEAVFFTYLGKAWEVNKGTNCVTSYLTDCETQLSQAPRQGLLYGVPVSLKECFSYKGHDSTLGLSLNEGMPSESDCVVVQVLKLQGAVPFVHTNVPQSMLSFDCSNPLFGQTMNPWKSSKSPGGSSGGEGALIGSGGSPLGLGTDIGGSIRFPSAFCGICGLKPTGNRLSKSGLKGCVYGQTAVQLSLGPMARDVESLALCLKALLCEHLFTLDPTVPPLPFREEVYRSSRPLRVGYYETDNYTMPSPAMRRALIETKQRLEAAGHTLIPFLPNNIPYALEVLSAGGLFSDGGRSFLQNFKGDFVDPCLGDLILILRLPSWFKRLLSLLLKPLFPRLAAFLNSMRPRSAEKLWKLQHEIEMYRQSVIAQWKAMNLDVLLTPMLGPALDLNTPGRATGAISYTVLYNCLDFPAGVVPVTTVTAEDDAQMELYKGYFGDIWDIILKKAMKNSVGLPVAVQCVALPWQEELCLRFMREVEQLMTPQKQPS
Description: Inhibition of FAAH in rat brain membrane using N-arachidonoyl-[14C]-ethanolamine as substrate incubated for 30 mins by scintillation counting method.
Conditions: not given
It is filed as cell membranes. In a few lines: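 Rat brain 10,000 x g membrane fraction (70 µg/sample) co-incubated with compound and [14C]-AEA diluted with unlabelled AEA in 50 mM Tris-HCl, pH 9.00-10.00, 37 °C, 30 min. Released [14C]-ethanolamine measured by scintillation of the aqueous phase after CHCl3/MeOH 1:1 extraction.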
`CCCCCCCNC(=O)Oc1cccc(Cn2cc(COc3ccc4ccc(=O)oc4c3)nn2)c1` gave a pIC50 of 6.96.

For the molecule `CCCCCCCNC(=O)Oc1cccc(CN(C)CCCCCOc2ccc3ccc(=O)oc3c2)c1`, the pIC50 is 5.89.

On to `CCCCCCCNC(=O)Oc1cccc(CN(C)CCCCCOc2ccc3c(c2)Oc2ncccc2C3)c1`, for which the pIC50 is 5.66.

Regarding `CCCCCCCNC(=O)Oc1cccc(CN(C)CCCOc2ccc3c4c(c(=O)oc3c2)CCCC4)c1`, the negative-log IC50 (pIC50) was 5.60.

For the molecule `CCCCCCCNC(=O)Oc1ccc(-n2cc(COc3ccc4ccc(=O)oc4c3)nn2)cc1`, the pIC50 is 6.78.

`CCCCCCCNC(=O)Oc1ccc(Cn2cc(COc3ccc4ccc(=O)oc4c3)nn2)cc1` gave a pIC50 of 6.45.

Another assay deals with T3, Cholinesterase (Homo sapiens, UniProt P06276). Description: Inhibition of human serum BuChE using butyrylthiocholine iodide as substrate preincubated for 20 mins followed by substrate addition by Ellman's method.
T3 sequence (P06276 whole entry): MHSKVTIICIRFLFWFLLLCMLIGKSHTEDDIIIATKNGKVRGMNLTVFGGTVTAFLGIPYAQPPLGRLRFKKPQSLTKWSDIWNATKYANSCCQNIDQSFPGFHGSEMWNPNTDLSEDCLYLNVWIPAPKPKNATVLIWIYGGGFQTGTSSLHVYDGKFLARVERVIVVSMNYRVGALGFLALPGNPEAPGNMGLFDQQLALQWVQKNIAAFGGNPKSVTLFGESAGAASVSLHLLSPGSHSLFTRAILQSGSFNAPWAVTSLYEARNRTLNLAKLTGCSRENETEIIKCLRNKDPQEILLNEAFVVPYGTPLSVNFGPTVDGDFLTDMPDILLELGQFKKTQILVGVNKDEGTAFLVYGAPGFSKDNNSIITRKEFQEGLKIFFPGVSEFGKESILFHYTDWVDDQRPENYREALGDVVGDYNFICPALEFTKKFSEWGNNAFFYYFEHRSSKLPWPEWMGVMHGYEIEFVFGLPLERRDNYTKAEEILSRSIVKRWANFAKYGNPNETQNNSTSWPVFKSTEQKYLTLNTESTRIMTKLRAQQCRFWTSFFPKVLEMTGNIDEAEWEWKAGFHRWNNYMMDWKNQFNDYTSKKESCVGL
Conditions: not given
In a few lines:
as §1
`CCCCCCCNC(=O)Oc1cccc(Cn2cc(COc3ccc4ccc(=O)oc4c3)nn2)c1` showed a pIC50 of 7.11.

`CCCCCCCNC(=O)Oc1cccc(CN(C)CCCCCOc2ccc3ccc(=O)oc3c2)c1` gave a pIC50 of 9.10.

`CCCCCCCNC(=O)Oc1cccc(CN(C)CCCCCOc2ccc3c(c2)Oc2ncccc2C3)c1` showed a pIC50 of 9.28.

For `CCCCCCCNC(=O)Oc1cccc(CN(C)CCCOc2ccc3c4c(c(=O)oc3c2)CCCC4)c1`, the pIC50 is 9.57.

In turn, `CCCCCCCNC(=O)Oc1ccc(-n2cc(COc3ccc4ccc(=O)oc4c3)nn2)cc1` showed a pIC50 of 3.91.

`CCCCCCCNC(=O)Oc1ccc(Cn2cc(COc3ccc4ccc(=O)oc4c3)nn2)cc1` showed a pIC50 of 7.80.

For the next assay, the system named is Homo sapiens. Briefly: Binding affinity to AChE in human assessed as enzyme reactivation half life at 1.5 mg/kg, iv dosed over 60 mins infusion. It is filed as functional, organism-based.
Conditions: not given
Consider `CNC(=O)Oc1ccc2c(c1)[C@]1(C)CCN(C)[C@@H]1N2C`, for which the T1/2 amounted to 30 min.

Another assay concerns the target T3, Cholinesterase. Description: Inhibition of human serum BuChE assessed as enzyme carbamoylation using butyrylthiocholine iodide as substrate preincubated with enzyme followed by substrate addition by Ellman's method. Conditions: TDE = time-dependent effect.
Consider `CCCCCCCNC(=O)Oc1cccc(CN(C)CCCCCOc2ccc3ccc(=O)oc3c2)c1`, for which the inhibition entry was “tde”.

For `CCCCCCCNC(=O)Oc1cccc(CN(C)CCCCCOc2ccc3c(c2)Oc2ncccc2C3)c1`, the inhibition entry is “tde”.

With `CCCCCCCNC(=O)Oc1cccc(CN(C)CCCOc2ccc3c4c(c(=O)oc3c2)CCCC4)c1`, the inhibition entry is “tde”.

The target in the next assay is T2, Fatty-acid amide hydrolase 1. Briefly: Inhibition of FAAH in rat brain membrane using N-arachidonoyl-[14C]-ethanolamine as substrate preincubated for 20 mins followed by substrate addition measured after 30 mins by scintillation counting method. It is filed as cell membranes.
Conditions: not given
The procedure, abridged:
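Compound preincubated 20 min at 37 °C with rat brain 10,000 x g membranes (70 µg/sample), then [14C]-AEA (diluted with AEA) added in 50 mM Tris-HCl pH 9.00-10.00, 37 °C, 30 min. [14C]-ethanolamine counted by scintillation after CHCl3/MeOH 1:1 extraction.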
As to `CCCCCCCNC(=O)Oc1cccc(Cn2cc(COc3ccc4ccc(=O)oc4c3)nn2)c1`, the pIC50 is 7.49.

`CCCCCCCNC(=O)Oc1cccc(CN(C)CCCCCOc2ccc3ccc(=O)oc3c2)c1` showed a pIC50 of 6.62.

Consider `CCCCCCCNC(=O)Oc1cccc(CN(C)CCCCCOc2ccc3c(c2)Oc2ncccc2C3)c1`, for which the pIC50 was 6.75.

Consider `CCCCCCCNC(=O)Oc1cccc(CN(C)CCCOc2ccc3c4c(c(=O)oc3c2)CCCC4)c1`, for which the pIC50 was 6.51.

Regarding `CCCCCCCNC(=O)Oc1ccc(-n2cc(COc3ccc4ccc(=O)oc4c3)nn2)cc1`, the pIC50 is 7.67.

`CCCCCCCNC(=O)Oc1ccc(Cn2cc(COc3ccc4ccc(=O)oc4c3)nn2)cc1`: the pIC50 was 7.26.
